Results from different studies.
Cell line: SK-OV-3

COc1cc(CNC(=O)CCCC/C=C/C(C)C)ccc1O — IC50 (cell growth or viability; SRB): 22 µM
COc1ccc(C(=O)/C=C/c2ccccc2Br)cc1S(N)(=O)=O — inhibition (cell growth or viability; SRB; 10 µM): 30%
COc1cc(Nc2nccc(-c3cnn4nc(OC)ccc34)n2)cc(C(F)(F)F)c1 — IC50 (cell growth or viability; ATP luminescence): 0.16 µM
COc1cccc(Oc2ccccc2NC(=O)CNC(=O)c2cccc3ccccc23)c1 — GI50 (cell growth or viability; SRB; 48 h): 0.49 µM
COc1cc(CNC(=O)CCCC/C=C/C(C)C)ccc1OCc1cn(-c2ccc(C(F)(F)F)cc2)nn1 — IC50 (cell growth or viability; SRB): 10.6 µM
CC/C(=C(\c1ccccc1)c1ccc(OCCN(C)C)cc1)c1ccccc1 — EC90 (cell growth or viability; ATP luminescence; 72 h): 17.4 µM
Cn1ncnc1[C@H]1c2n[nH]c(=O)c3cc(F)cc(c23)N[C@@H]1c1ccc(F)cc1 — IC50 (colony formation): 0.0234 µM
COc1ccc(C(=O)/C=C/c2ccc3ccccc3c2)cc1S(N)(=O)=O — inhibition (cell growth or viability; SRB; 10 µM): 77%
Cc1cc(C)n(C(=S)[S][Au][PH](CCCCCC[PH]([Au][S]C(=S)n2nc(C)cc2C)(c2ccccc2)c2ccccc2)(c2ccccc2)c2ccccc2)n1 — GI50 (cell growth or viability): 0.852 µM
COc1ccc(C(=O)/C=C/c2ccc(Cl)c(Cl)c2)cc1S(N)(=O)=O — inhibition (cell growth or viability; SRB; 10 µM): 48%
COc1ccc(-c2ccc(-c3ccc(C(=N)N)nc3)s2)cc1Cl — GI50 (cell growth or viability; SRB): 1.75 µM
COc1ccc(C(=O)/C=C/c2cccc3ccccc23)cc1S(N)(=O)=O — GI50 (cell growth or viability; SRB; 48 h): 3.7 µM
O=C(c1cc(Cc2n[nH]c(=O)c3ccccc23)ccc1F)N1CCN(C(=O)C2CC2)CC1 — IC50 (colony formation): 2.63 µM
C[C@]12CC[C@@H]3c4ccc(O)cc4CC[C@H]3[C@@H]1CC[C@@H]2O — EC50 (cell growth or viability; ATP luminescence; 72 h): 18.1 µM
COc1ccc(C(=O)/C=C/c2c(F)cccc2Cl)cc1S(N)(=O)=O — inhibition (cell growth or viability; SRB; 10 µM): 73%
C#C[C@@]1(O)[C@@H](CO)O[C@@H](n2cc(Cl)c3c(N)ncnc32)[C@@H]1O — GI50 (cell growth or viability; SRB): 0.119 µM
COc1ccc(C(=O)/C=C/c2cccc(Cl)c2)cc1S(N)(=O)=O — GI50 (cell growth or viability; SRB; 48 h): 6.2 µM
O=c1[nH]cc(F)c(=O)[nH]1 — IC50 (cell growth or viability; MTT; 48 h): 37.3 µM
